Results reported in ChEMBL document CHEMBL5143669, “Stapled peptides as scaffolds for developing radiotracers for intracellular targets: Preliminary evaluation of a radioiodinated MDM2-binding stapled peptide in the SJSA-1 osteosarcoma model” (Bioorg Med Chem Lett, 2022).
pIC50, pKd: −log10 of the molar value. Blank lines part the entries; values can stand above or below the molecule they belong to.

Key:
[1] = Lipophilicity, logD of the compound using n-octanol and phosphate-buffered saline at pH 7.4 by the shake flask method; type: physicochemical
Procedure, shortened: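 Shake-flask partition of the 125I-labeled peptide between n-octanol and PBS pH 7.4; logD from n = 4.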

[2] = Metabolic stability in athymic mouse plasma assessed as intact labeled peptide level at 3.7 MBq, iv after 2 hrs by RP-HPLC; type: ADME, organism-based
Procedure, shortened: (§1)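 Tumor-free athymic mice were given 131I-labeled peptide via tail vein. Plasma was collected at 2 and 4 h (n = 2 per time) and analysed by RP-HPLC on an RP-18 column with an ethanol/0.05 M sodium acetate pH 5.5 gradient at 1 mL/min; intact fraction taken as percentage of plasma radioactivity.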

[3] = Metabolic stability in athymic mouse plasma assessed as intact labeled peptide level at 3.7 MBq, iv after 4 hrs by RP-HPLC; type: ADME, organism-based; procedure, shortened: as §1
[4] = molecular target: T1, E3 ubiquitin-protein ligase Mdm2 (Homo sapiens, UniProt Q00987); assay: Binding affinity to MDM2 (unknown origin)
[5] = molecular target: T1, E3 ubiquitin-protein ligase Mdm2; assay: Binding affinity to recombinant human MDM2 by using 5-FAM-PMDM6 by fluorescence polarization based assay

T1 sequence (Q00987 whole entry): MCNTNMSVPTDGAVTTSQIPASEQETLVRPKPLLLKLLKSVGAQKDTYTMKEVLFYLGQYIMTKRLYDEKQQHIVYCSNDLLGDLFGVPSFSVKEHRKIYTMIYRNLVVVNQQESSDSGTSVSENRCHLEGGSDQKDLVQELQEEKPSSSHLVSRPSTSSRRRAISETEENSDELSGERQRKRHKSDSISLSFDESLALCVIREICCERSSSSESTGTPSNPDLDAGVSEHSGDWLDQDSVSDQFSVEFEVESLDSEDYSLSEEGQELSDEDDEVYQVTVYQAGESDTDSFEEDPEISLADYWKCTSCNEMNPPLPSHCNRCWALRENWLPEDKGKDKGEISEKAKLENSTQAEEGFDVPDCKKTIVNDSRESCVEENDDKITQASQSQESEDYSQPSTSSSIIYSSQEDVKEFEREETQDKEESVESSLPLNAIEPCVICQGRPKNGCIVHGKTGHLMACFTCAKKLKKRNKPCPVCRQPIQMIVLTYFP

- logD [1]: 1.45
SMILES: CC(=O)NC(CCCCNC(=O)c1cccc(I)c1)C(=O)NCCCCCC(=O)N[C@H](C(=O)N[C@@H](CO)C(=O)N[C@@H](Cc1ccccc1)C(=O)N[C@@]1(C)CCCCCC/C=C/CCC[C@@](C)(C(=O)N[C@@H](CCC(=O)O)C(=O)N[C@@H](CC(N)=O)C(=O)N[C@@H](Cc2ccccc2)C(N)=O)NC(=O)[C@H](CC(C)C)NC(=O)[C@H](CC(C)C)NC(=O)[C@H](C)NC(=O)[C@H](Cc2c[nH]c3ccccc23)NC(=O)[C@H](Cc2ccc(O)cc2)NC(=O)[C@H](CCC(=O)O)NC1=O)[C@@H](C)O (stereo not given in full)

- Stability [2]: 68%
- Stability [3]: 80%
SMILES: CC(=O)NC(CCCCNC(=O)c1cccc([131I])c1)C(=O)NCCCCCC(=O)N[C@H](C(=O)N[C@@H](CO)C(=O)N[C@@H](Cc1ccccc1)C(=O)N[C@@]1(C)CCCCCC/C=C/CCC[C@@](C)(C(=O)N[C@@H](CCC(=O)O)C(=O)N[C@@H](CC(N)=O)C(=O)N[C@@H](Cc2ccccc2)C(N)=O)NC(=O)[C@H](CC(C)C)NC(=O)[C@H](CC(C)C)NC(=O)[C@H](C)NC(=O)[C@H](Cc2c[nH]c3ccccc23)NC(=O)[C@H](Cc2ccc(O)cc2)NC(=O)[C@H](CCC(=O)O)NC1=O)[C@@H](C)O (stereo not given in full)

- pKd [4]: 7.82
- pIC50 [5]: 8.55
SMILES: CC(=O)N[C@@H](CCCCN)C(=O)NCCCCCC(=O)N[C@H](C(=O)N[C@@H](CO)C(=O)N[C@@H](Cc1ccccc1)C(=O)N[C@]1(C)CCCCCC/C=C/CCC[C@@](C)(C(=O)N[C@@H](CCC(=O)O)C(=O)N[C@@H](CC(N)=O)C(=O)N[C@@H](Cc2ccccc2)C(N)=O)NC(=O)[C@H](CC(C)C)NC(=O)[C@H](CC(C)C)NC(=O)[C@H](C)NC(=O)[C@H](Cc2c[nH]c3ccccc23)NC(=O)[C@H](Cc2ccc(O)cc2)NC(=O)[C@H](CCC(=O)O)NC1=O)[C@@H](C)O
